Active and inactive are the calls of the source. The calls are words filed in the database; no cut-off is given here.
Tests used:
Anoctamin-2 = target: T1, Anoctamin-2 (Homo sapiens, UniProt Q9NQ90); assay: Inhibition of YFP-fused ANO2 (unknown origin) expressed in FRT cells after 20 mins by fluorescence quenching method; assay type: cell-based
T1 sequence (Q9NQ90 whole entry): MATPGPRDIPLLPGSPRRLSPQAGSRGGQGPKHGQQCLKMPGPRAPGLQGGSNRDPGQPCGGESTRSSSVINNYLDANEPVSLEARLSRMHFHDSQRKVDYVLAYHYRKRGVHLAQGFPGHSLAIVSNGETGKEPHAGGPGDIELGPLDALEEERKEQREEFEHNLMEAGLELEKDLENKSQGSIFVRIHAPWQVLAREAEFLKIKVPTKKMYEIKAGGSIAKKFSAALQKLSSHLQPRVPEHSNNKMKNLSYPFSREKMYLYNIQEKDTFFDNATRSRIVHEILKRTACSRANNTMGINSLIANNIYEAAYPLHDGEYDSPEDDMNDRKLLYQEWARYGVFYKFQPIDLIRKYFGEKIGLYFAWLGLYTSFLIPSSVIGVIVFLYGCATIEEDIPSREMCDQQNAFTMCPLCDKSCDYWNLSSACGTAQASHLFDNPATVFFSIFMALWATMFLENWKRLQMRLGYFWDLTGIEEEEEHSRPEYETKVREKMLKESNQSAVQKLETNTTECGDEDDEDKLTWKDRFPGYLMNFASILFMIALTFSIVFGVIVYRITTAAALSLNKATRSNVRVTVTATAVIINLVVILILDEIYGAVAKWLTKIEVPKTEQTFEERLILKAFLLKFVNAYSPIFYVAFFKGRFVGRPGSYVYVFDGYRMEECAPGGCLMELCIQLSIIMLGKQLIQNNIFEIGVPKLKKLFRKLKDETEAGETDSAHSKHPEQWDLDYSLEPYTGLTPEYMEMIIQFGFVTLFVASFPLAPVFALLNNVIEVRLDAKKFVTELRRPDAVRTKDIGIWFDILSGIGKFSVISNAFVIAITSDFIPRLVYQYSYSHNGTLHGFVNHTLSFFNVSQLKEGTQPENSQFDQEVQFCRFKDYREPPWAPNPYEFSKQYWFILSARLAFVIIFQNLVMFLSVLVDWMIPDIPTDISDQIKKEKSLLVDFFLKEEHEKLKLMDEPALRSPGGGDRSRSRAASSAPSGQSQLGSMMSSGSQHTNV

ANO2 (Anoctamin-2) = target: T2, ANO2 (Anoctamin-2) (Homo sapiens, UniProt Q9NQ90); assay: Inhibition of YFP-fused ANO2 (unknown origin) expressed in FRT cells after 20 mins by fluorescence quenching method relative to untreated control; assay type: cell-based; design: concentration or dose not given beside the values; conditions: FRT cells expressing YFP-fused ANO2
T2 sequence (Q9NQ90 whole entry): T1 sequence (Q9NQ90 whole entry)
In short: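 FRT cells stably co-expressing YFP-H148Q/I152L/F46L and ANO1 or ANO2, seeded 2×10^4 per well and grown 48 h. After PBS washes, compound given for 20 min. At 2 s, 70 mM I⁻ solution containing 200 µM ATP added; fluorescence read every 0.4 s for 6 s. Inhibition taken from initial slope of quenching; mean ± S.E., n = 3.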

Anoctamin-1 = target: T3, Anoctamin-1 (Homo sapiens, UniProt Q5XXA6); assay: Inhibition of YFP-fused ANO1 (unknown origin) expressed in FRT cells after 20 mins by fluorescence quenching method; assay type: cell-based
T3 sequence (Q5XXA6 whole entry): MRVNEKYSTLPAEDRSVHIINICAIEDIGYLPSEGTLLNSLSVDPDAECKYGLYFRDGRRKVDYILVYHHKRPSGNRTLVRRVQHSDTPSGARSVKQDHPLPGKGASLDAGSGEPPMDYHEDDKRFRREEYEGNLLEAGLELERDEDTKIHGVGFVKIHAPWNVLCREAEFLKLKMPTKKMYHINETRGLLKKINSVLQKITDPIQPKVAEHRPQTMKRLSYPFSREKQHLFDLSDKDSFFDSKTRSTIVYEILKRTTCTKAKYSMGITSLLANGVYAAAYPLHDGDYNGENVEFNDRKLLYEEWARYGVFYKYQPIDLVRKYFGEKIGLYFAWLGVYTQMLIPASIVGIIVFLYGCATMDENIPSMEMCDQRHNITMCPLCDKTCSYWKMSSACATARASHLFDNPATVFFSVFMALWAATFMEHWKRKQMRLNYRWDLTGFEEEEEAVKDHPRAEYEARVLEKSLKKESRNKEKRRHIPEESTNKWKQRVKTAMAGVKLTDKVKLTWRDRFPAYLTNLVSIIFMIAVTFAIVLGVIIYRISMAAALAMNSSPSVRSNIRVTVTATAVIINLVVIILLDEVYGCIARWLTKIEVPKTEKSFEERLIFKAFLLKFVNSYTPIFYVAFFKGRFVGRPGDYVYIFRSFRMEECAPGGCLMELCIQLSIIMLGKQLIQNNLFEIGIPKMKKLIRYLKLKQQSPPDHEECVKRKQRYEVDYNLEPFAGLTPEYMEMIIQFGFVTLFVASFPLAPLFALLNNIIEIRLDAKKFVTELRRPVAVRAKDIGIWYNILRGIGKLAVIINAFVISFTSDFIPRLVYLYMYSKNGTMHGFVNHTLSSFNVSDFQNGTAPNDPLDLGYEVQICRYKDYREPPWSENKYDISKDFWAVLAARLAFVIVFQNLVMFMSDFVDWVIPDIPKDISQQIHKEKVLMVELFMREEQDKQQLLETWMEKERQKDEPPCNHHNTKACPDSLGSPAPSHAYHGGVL

[1] = Half life in rat plasma at 5 uM by LC-MS/MS analysis; assay type: ADME, cell-free
In short: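 Compound at 5 µM final in rat plasma, shaken at 37 °C and sampled at 0, 30, 60, 120 and 240 min. Reaction stopped with three volumes of ice-cold acetonitrile and protein spun out. Supernatant analysed by LC-MS/MS on a C18 column with formic acid/water–ACN mobile phase. Percent parent remaining taken from peak areas; n = 3.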

BXPC-3 [2] = assay: Cytotoxicity against human BxPC3 cells assessed as reduction in cell viability at 10 uM after 48 hrs by MTS assay; assay type: functional, cell-based
In short: (§1)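 PC3, MCF7 and BxPC3 cells grown in RPMI1640 with 10% FBS, plated and held 24 h in 2% FBS medium. At about 20% confluency, compound added at 0.01–30 µM for 48 h, with medium and compound replaced every 24 h. MTS reagent applied for 1 h and formazan absorbance read at 490 nm; mean ± S.E., n = 3.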

MCF7 [3] = assay: Cytotoxicity against human MCF7 cells assessed as reduction in cell viability at 10 uM after 48 hrs by MTS assay; assay type: functional, cell-based; in short: as §1
PC-3 [4] = assay: Cytotoxicity against human PC3 cells assessed as reduction in cell viability at 10 uM after 48 hrs by MTS assay; assay type: functional, cell-based; in short: as §1
[5] = target: CFTR (cystic fibrosis transmembrane conductance regulator) (Homo sapiens, UniProt P13569); assay: Inhibition of wild type human CFTR expressed in FRT cells assessed as reduction in forskolin-induced chloride current at 10 uM after 20 mins by electrophysiological assay; assay type: cell-based; conditions: FRT cells expressing wild type human CFTR
In short: (§2)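 Ussing chamber, FRT monolayers expressing ANO1, ANO2 or human WT-CFTR. Basolateral side permeabilised with amphotericin B (250 µg/mL) in HCO3⁻-buffered solution, pH 7.4; apical side half-Cl⁻ (65 mM NaCl replaced by gluconate). Run at 37 °C under 95% O2/5% CO2. Compound applied apically for 20 min, then ANO1/2 activated with 100 µM ATP or CFTR with 20 µM forskolin. Apical current recorded; n = 3–6.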

Homo sapiens [6] = species on record: Homo sapiens; assay: Selectivity for ANO1 (unknown origin) over ANO2 (unknown origin)
[7] = target: T4, Anoctamin-1 (Homo sapiens) (UniProt Q5XXA6); assay: Inhibition of ANO1 (unknown origin) expressed in FRT cells assessed as reduction in ATP-induced chloride current after 20 mins by electrophysiological assay; assay type: cell-based
T4 sequence (whole entry): T3 sequence (Q5XXA6 whole entry)

BXPC-3 [8] = assay: Cytotoxicity against human BxPC3 cells assessed as reduction in cell viability after 48 hrs by MTS assay; assay type: functional, cell-based; in short: as §1
PC-3 [9] = assay: Cytotoxicity against human PC3 cells assessed as reduction in cell viability after 48 hrs by MTS assay; assay type: functional, cell-based; in short: as §1
PC-3 [10] = assay: Inhibition of ANO1 protein expression level in human PC3 cells at 3 to 10 uM after 24 hrs by Western blot analysis; assay type: functional, cell-based
In short: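 PC3 cells exposed to compound for 24 h and lysed in NP-40/deoxycholate buffer with protease and phosphatase inhibitors. Lysate cleared at 15000 g, resolved on 4–12% Tris-glycine gel and transferred to PVDF. Blocked in 4% milk/TBST, probed with anti-ANO1 (1:500) then anti-rabbit secondary (1:2000), and detected by ECL.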

MCF7 [11] = assay: Cytotoxicity against human MCF7 cells assessed as reduction in cell viability after 48 hrs by MTS assay; assay type: functional, cell-based; in short: as §1
Homo sapiens [12] = species on record: Homo sapiens; assay: Selectivity for ANO1 (unknown origin) over wild type human CFTR
[13] = target: Cystic fibrosis transmembrane conductance regulator (Homo sapiens, UniProt P13569); assay: Inhibition of wild type human CFTR expressed in FRT cells assessed as reduction in forskolin-induced chloride current at 30 to 100 uM after 20 mins by electrophysiological assay; assay type: cell-based; in short: as §2
Sequence of Cystic fibrosis transmembrane conductance regulator (P13569 whole entry): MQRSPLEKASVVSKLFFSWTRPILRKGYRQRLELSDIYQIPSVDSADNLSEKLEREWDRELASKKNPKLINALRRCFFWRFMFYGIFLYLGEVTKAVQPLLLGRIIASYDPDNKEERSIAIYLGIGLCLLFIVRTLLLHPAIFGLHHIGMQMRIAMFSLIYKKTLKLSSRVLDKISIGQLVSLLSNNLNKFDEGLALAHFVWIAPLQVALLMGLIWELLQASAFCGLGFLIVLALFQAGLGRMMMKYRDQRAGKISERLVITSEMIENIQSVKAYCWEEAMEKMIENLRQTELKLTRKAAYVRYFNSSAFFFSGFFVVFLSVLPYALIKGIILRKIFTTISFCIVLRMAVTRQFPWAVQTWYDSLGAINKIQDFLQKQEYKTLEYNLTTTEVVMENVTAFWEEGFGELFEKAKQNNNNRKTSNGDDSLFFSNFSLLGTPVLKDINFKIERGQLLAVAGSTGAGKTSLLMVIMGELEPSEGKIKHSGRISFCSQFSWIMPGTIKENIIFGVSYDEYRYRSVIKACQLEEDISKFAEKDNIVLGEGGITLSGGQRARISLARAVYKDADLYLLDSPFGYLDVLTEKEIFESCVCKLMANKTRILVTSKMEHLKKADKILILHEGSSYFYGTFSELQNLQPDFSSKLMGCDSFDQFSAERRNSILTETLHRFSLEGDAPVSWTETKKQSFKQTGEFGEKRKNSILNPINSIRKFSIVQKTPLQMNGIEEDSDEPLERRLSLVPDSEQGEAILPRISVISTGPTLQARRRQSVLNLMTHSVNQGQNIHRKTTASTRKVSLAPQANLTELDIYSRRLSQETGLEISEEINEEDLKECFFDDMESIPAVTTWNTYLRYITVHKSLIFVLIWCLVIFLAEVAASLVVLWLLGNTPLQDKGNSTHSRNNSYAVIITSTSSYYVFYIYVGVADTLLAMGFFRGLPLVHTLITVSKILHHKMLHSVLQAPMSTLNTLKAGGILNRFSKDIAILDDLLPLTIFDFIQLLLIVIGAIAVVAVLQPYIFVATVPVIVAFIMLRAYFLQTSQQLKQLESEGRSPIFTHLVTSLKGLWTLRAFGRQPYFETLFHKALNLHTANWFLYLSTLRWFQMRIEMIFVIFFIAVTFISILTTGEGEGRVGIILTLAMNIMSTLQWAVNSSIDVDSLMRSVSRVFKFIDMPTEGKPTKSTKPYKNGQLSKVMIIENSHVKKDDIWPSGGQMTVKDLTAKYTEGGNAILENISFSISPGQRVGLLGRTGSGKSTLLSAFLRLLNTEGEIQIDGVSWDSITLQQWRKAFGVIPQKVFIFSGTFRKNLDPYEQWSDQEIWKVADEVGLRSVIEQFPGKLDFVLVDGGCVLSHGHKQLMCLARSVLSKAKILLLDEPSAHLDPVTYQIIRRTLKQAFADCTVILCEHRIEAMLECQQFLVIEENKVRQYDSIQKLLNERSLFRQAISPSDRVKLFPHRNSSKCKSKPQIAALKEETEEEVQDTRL

Sequence of CFTR (cystic fibrosis transmembrane conductance regulator) (P13569 whole entry): as above

Structure (SMILES) | IC50 (Anoctamin-2) | inhibition at 20 min (ANO2 (Anoctamin-2)) | IC50 (Anoctamin-2; read-out: IC50) | IC50 (Anoctamin-1; read-out: IC50) | other results
Cc1cc(Cl)ccc1OC(C)(C)C(=O)N/N=C/c1ccccc1OC(F)(F)F | – | – | > 100 µM | – | IC50 (Anoctamin-1): Not Active
Cc1cc(Cl)ccc1OCC(=O)N/N=C/c1ccccc1C(F)(F)F | Not Active | < 20% | – | – | –
COc1ccccc1CNNC(=O)COc1ccc(Cl)cc1C | – | – | > 100 µM | – | –
Cc1cc(Cl)ccc1OC(F)(F)C(=O)N/N=C/c1ccccc1OC(F)(F)F | – | – | > 100 µM | > 100 µM | –
Cc1cc(Cl)ccc1OCc1nnc(-c2cccc(F)c2)o1 | – | – | > 100 µM | > 100 µM | –
COc1ccccc1-c1nnc(-c2cc3cc(Cl)ccc3o2)o1 | – | – | > 100 µM | > 100 µM | –
COc1ccccc1/C=N/NC(=O)COc1ccc(Cl)cc1C | – | – | – | – | half-life at 5 µM [1]: 0.533 h
C/C(=N\NC(=O)COc1ccc(Cl)cc1C)c1ccccc1OC(F)(F)F | – | – | > 100 µM | – | –
Cc1cc(Cl)ccc1OCC(=O)N/N=C/c1ccccc1F | Not Active | < 20% | – | 0.89 µM | –
COc1ccccc1/C=N/NC(=O)c1cc2cc(Cl)ccc2o1 | – | – | > 100 µM | > 100 µM | –
Cc1cc(Cl)ccc1OCc1nnc(-c2ccccc2OC(F)(F)F)o1 | Not Active | < 20% | – | > 100 µM | –
Cc1cc(Cl)ccc1OC(C)C(=O)N/N=C/c1ccccc1OC(F)(F)F (configuration not stated) | Not Active | – | – | > 100 µM | –
Cc1cc(Cl)ccc1OCc1nnc(-c2ccccn2)o1 | Not Active | < 20% | – | > 100 µM | –
COc1cccc(-c2nnc(COc3ccc(Cl)cc3C)o2)c1 | – | – | > 100 µM | > 100 µM | –
O=C(O)c1ccc(/C=C2/SC(=S)N(c3cccc(C(F)(F)F)c3)C2=O)cc1 | – | – | – | – | inhibition at 20 min, 10 µM [5]: 100%
Cc1cc(Cl)ccc1OCC(=O)N/N=C/c1cccc(F)c1 | Not Active | < 20% | – | > 100 µM | –

The next lines start with results.

IC50 (Anoctamin-2) | inhibition at 20 min (ANO2 (Anoctamin-2)) | IC50 (Anoctamin-2; read-out: IC50) | IC50 (Anoctamin-1; read-out: IC50) | Structure (SMILES) | other results
Not Active | < 20% | – | – | Cc1cc(Cl)ccc1OCC(=O)N/N=C/c1ccco1 | –
Not Active | < 20% | – | > 100 µM | Cc1cc(Cl)ccc1OCc1nnc(-c2cccc(OC(F)(F)F)c2)o1 | –
– | – | > 100 µM | > 100 µM | Cc1cc(Cl)ccc1OCc1nnc(-c2ccccc2C(F)(F)F)o1 | –
Not Active | < 20% | – | > 100 µM | Cc1cc(Cl)ccc1OCC(=O)N/N=C/c1cccc(OC(F)(F)F)c1 | Activity (BXPC-3 [2]): inactive; Activity (MCF7 [3]): inactive; Activity (PC-3 [4]): inactive
– | – | > 100 µM | – | Cc1cc(Cl)ccc1OCc1nnc(-c2ccccc2F)o1 | –
– | – | > 100 µM | – | Cc1cc(Cl)ccc1OCC(=O)N/N=C/c1ccccn1 | –
Not Active | < 20% | – | > 100 µM | COc1cccc(/C=N/NC(=O)COc2ccc(Cl)cc2C)c1 | –
Not Active | < 20% | – | – | Cc1cc(Cl)ccc1OCC(=O)N/N=C/c1ccccc1OC(F)(F)F | Selectivity ratio (Homo sapiens [6]): > 1000; inhibition [7]: Dose-dependent effect; Activity (BXPC-3 [8]): Dose-dependent effect; half-life at 5 µM [1]: 1.73 h; Activity (PC-3 [9]): Dose-dependent effect; inhibition (PC-3 [10]): Active; Activity (MCF7 [11]): Dose-dependent effect; Selectivity ratio (Homo sapiens [12]): > 1000; inhibition (INH) [13]: Not Active
– | – | > 100 µM | – | Cc1cc(Cl)ccc1OCc1nnc(-c2ccco2)o1 | –

Source: ChEMBL document CHEMBL4308858 (Eur J Med Chem, 2018)
